From ChEMBL document CHEMBL3228024, “Prodrug analogues of the antitumor alkaloid camptothecin” (1979)
Activity calls are given as the source filed them. The calls are words filed in the database; no cut-off is given here.

Assays:
[1] = test system: P388; assay: Cytotoxicity against mouse P388 cells; format: functional
[2] = test system: P388; assay: Antitumor activity against mouse P388 cells allografted in mouse assessed as increase in mouse survival time at 1.1 mg/kg, iv for 4 to 9 days relative to control; format: functional
Summary of the method: (§1)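 Run under NCI protocols 3LE21 (L1210) and 3PS31 (P388) in mice, six mice per test group. Drug was injected daily for 9 days, with 20–30 uninjected control animals. Mean or median survival time of the treated group was divided by that of controls and multiplied by 100, then reported as percentage increase in life span.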

[3] = test system: P388; assay: Antitumor activity against mouse P388 cells allografted in mouse assessed as increase in mouse survival time at 3.3 mg/kg, iv for 4 to 9 days relative to control; format: functional; summary of the method: as §1
[4] = test system: L1210; assay: Antitumor activity against mouse L1210 cells allografted in mouse assessed as increase in mouse survival time at 1.1 mg/kg, iv for 4 to 9 days relative to control; format: functional; summary of the method: as §1
[5] = test system: P388; assay: Antitumor activity against mouse P388 cells allografted in mouse assessed as increase in mouse survival time at 10 mg/kg, iv for 4 to 9 days relative to control; format: functional; summary of the method: as §1
[6] = Cytotoxicity against human 9KB cells; format: functional
[7] = test system: L1210; assay: Antitumor activity against mouse L1210 cells allografted in mouse assessed as increase in mouse survival time at 10 mg/kg, iv for 4 to 9 days relative to control; format: functional; summary of the method: as §1
[8] = test system: L1210; assay: Antitumor activity against mouse L1210 cells allografted in mouse assessed as increase in mouse survival time at 0.4 mg/kg, iv for 4 to 9 days relative to control; format: functional; summary of the method: as §1
[9] = test system: L1210; assay: Cytotoxicity against mouse L1210 cells; format: functional
[10] = test system: L1210; assay: Antitumor activity against mouse L1210 cells allografted in mouse assessed as increase in mouse survival time at 3.3 mg/kg, iv for 4 to 9 days relative to control; format: functional; summary of the method: as §1
[11] = test system: P388; assay: Antitumor activity against mouse P388 cells allografted in mouse assessed as increase in mouse survival time at 0.4 mg/kg, iv for 4 to 9 days relative to control; format: functional; summary of the method: as §1
[12] = test system: P388; assay: Antitumor activity against mouse P388 cells allografted in mouse assessed as increase in mouse survival time at 1.2 mg/kg, iv for 4 to 9 days relative to control; format: functional; summary of the method: as §1
[13] = test system: P388; assay: Antitumor activity against mouse P388 cells allografted in mouse assessed as increase in mouse survival time at 3.7 mg/kg, iv for 4 to 9 days relative to control; format: functional; summary of the method: as §1
[14] = test system: P388; assay: Antitumor activity against mouse P388 cells allografted in mouse assessed as increase in mouse survival time at 11.1 mg/kg, iv for 4 to 9 days relative to control; format: functional; summary of the method: as §1
[15] = test system: L1210; assay: Antitumor activity against mouse L1210 cells allografted in mouse assessed as increase in mouse survival time at 3.7 mg/kg, iv for 4 to 9 days relative to control; format: functional; summary of the method: as §1
[16] = test system: L1210; assay: Antitumor activity against mouse L1210 cells allografted in mouse assessed as increase in mouse survival time at 11.1 mg/kg, iv for 4 to 9 days relative to control; format: functional; summary of the method: as §1
[17] = test system: L1210; assay: Antitumor activity against mouse L1210 cells allografted in mouse assessed as increase in mouse survival time at 1.2 mg/kg, iv for 4 to 9 days relative to control; format: functional; summary of the method: as §1
[18] = test system: HeLa; assay: Antitumor activity against human HeLa cells assessed as inhibition of radioactive thymidine incorporation into acid-insoluble material by DNA sedimentation assay; format: functional, cell-based
[19] = test system: P388; assay: Antitumor activity against mouse P388 cells allografted in mouse assessed as increase in mouse survival time at 62.5 mg/kg, iv for 4 to 9 days relative to control; format: functional
Summary of the method: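 Mice bearing P388 leukemia (NCI protocol 3PS31), six mice per test, drug injected daily for 9 days (in some tests for only 6 days). Controls were 20–30 animals receiving no injection. Activity was expressed as mean/median survival time of the test group divided by that of the control group ×100.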

[20] = test system: B16; assay: Antitumor activity against mouse B16 cells allografted in mouse assessed as increase in mouse survival time at 4 mg/kg, iv for 4 to 9 days relative to control; format: functional
Summary of the method: (§2)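 Run under NCI protocols 3B131 (B-16 melanocytic melanoma) and 3LL32 (Lewis lung carcinoma) in mice, ten mice per test group. Drug was injected every 4 days, with 20–30 uninjected control animals. Mean or median survival of treated mice over that of controls ×100 was reported as percentage increase in life span.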

[21] = Cytotoxicity against human 9KB cells relative to camptothecin; format: functional
[22] = test system: L1210; assay: Antitumor activity against mouse L1210 cells allografted in mouse assessed as increase in mouse survival time at 4.8 mg/kg, iv for 4 to 9 days relative to control; format: functional; summary of the method: as §1
[23] = test system: P388; assay: Antitumor activity against mouse P388 cells allografted in mouse assessed as increase in mouse survival time at 4.8 mg/kg, iv for 4 to 9 days relative to control; format: functional; summary of the method: as §1
[24] = test system: Lewis lung carcinoma cell line; assay: Antitumor activity against mouse LLC cells allografted in mouse assessed as increase in mouse survival time at 4 mg/kg, iv for 4 to 9 days relative to control; format: functional; summary of the method: as §2
[25] = test system: L1210; assay: Antitumor activity against mouse L1210 cells allografted in mouse assessed as increase in mouse survival time at 0.5 mg/kg, iv for 4 to 9 days relative to control; format: functional; summary of the method: as §1
[26] = test system: L1210; assay: Antitumor activity against mouse L1210 cells allografted in mouse assessed as increase in mouse survival time at 14.3 mg/kg, iv for 4 to 9 days relative to control; format: functional; summary of the method: as §1
[27] = test system: B16; assay: Antitumor activity against mouse B16 cells allografted in mouse assessed as increase in mouse survival time at 14.6 mg/kg, iv for 4 to 9 days relative to control; format: functional; summary of the method: as §2
[28] = test system: P388; assay: Antitumor activity against mouse P388 cells allografted in mouse assessed as increase in mouse survival time at 1.6 mg/kg, iv for 4 to 9 days relative to control; format: functional; summary of the method: as §1
[29] = test system: P388; assay: Cytotoxicity against mouse P388 cells relative to camptothecin; format: functional
[30] = test system: B16; assay: Antitumor activity against mouse B16 cells allografted in mouse assessed as increase in mouse survival time at 46 mg/kg, iv for 4 to 9 days relative to control; format: functional; summary of the method: as §2
[31] = test system: Lewis lung carcinoma cell line; assay: Antitumor activity against mouse LLC cells allografted in mouse assessed as increase in mouse survival time at 14.6 mg/kg, iv for 4 to 9 days relative to control; format: functional; summary of the method: as §2
[32] = test system: P388; assay: Antitumor activity against mouse P388 cells allografted in mouse assessed as increase in mouse survival time at 0.5 mg/kg, iv for 4 to 9 days relative to control; format: functional; summary of the method: as §1
[33] = test system: Lewis lung carcinoma cell line; assay: Antitumor activity against mouse LLC cells allografted in mouse assessed as increase in mouse survival time at 44.4 mg/kg, iv for 4 to 9 days relative to control; format: functional; summary of the method: as §2
[34] = test system: L1210; assay: Cytotoxicity against mouse L1210 cells relative to camptothecin; format: functional
[35] = test system: L1210; assay: Antitumor activity against mouse L1210 cells allografted in mouse assessed as increase in mouse survival time at 1.6 mg/kg, iv for 4 to 9 days relative to control; format: functional; summary of the method: as §1
[36] = test system: P388; assay: Antitumor activity against mouse P388 cells allografted in mouse assessed as increase in mouse survival time at 14.3 mg/kg, iv for 4 to 9 days relative to control; format: functional; summary of the method: as §1

Which ED50 [1] does the source give for `CC[C@@]1(O)C(=O)OCc2c1cc1n(c2=O)Cc2cc3ccccc3nc2-1` [CAMPTOTHECIN] here?
The ED50 was 8.6 ×10⁻⁶ umol/ml.

And the T/C [2]?
Its T/C is 147%.

And the T/C [3]?
The T/C was 204%.

What about the T/C [4] of the same compound?
Its T/C is 131%.

And the T/C [5]?
Its T/C is 81%.

What about the ED50 [6] of the same compound?
The ED50 was under 2.8 ×10⁻⁶ umol/ml.

What about the T/C [7] of the same compound?
The T/C was 85%.

What about the T/C [8] of the same compound?
The T/C was 114%.

And the ED50 [9]?
Its ED50 is 2.8 ×10⁻⁶ umol/ml.

And the T/C [10]?
Its T/C is 168%.

What about the T/C [11] of the same compound?
The T/C was 137%.

Which T/C [12] does the source give for `CC[C@@](O)(C(=O)[O-])c1cc2n(c(=O)c1CO)Cc1cc3ccccc3nc1-2.[Na+]` here?
The T/C was 168%.

What about the T/C [13] of the same compound?
Its T/C is 85%.

What about the T/C [14] of the same compound?
Its T/C is 67%.

And the T/C [15]?
The T/C was 114%.

And the T/C [16]?
Its T/C is 74%.

What about the T/C [8] of the same compound?
Its T/C is 116%.

What about the T/C [11] of the same compound?
Its T/C is 139%.

And the T/C [17]?
The T/C was 147%.

What about the inhibition [18] of the same compound?
Its inhibition is “Active”.

With `CC[C@@](O)(C(=O)NC(C)C)c1cc2n(c(=O)c1CN1CCCC1)Cc1cc3ccccc3nc1-2.Cl` as the compound, how does the T/C [19] read?
The T/C was 125%.

With `CCCCCC(=O)OCc1c([C@@](O)(CC)C(=O)NC(C)C)cc2n(c1=O)Cc1cc3ccccc3nc1-2` as the compound, how does the EC50 ([1]; Mus musculus, P388, read-out: ED50 (the source's name)) read?
Its EC50 is 1200 nM.

And the T/C [20]?
The T/C was 110%.

And the Activity [21]?
The Activity was 29%.

And the T/C [22]?
Its T/C is 116%.

And the T/C [23]?
The T/C was 139%.

What about the T/C [24] of the same compound?
The T/C was 163%.

And the T/C [25]?
Its T/C is 105%.

And the T/C [26]?
The T/C was 133%.

What about the T/C [27] of the same compound?
The T/C was 109%.

What about the T/C [28] of the same compound?
Its T/C is 107%.

What about the ED50 [6] of the same compound?
The ED50 was 8.1 ×10⁻⁵ umol/ml.

And the Activity [29]?
The Activity was 0.01%.

And the T/C [30]?
The T/C was 109%.

What about the T/C [31] of the same compound?
The T/C was 147%.

And the T/C [32]?
Its T/C is 107%.

And the ED50 [9]?
The ED50 was 5.5 ×10⁻⁴ umol/ml.

What about the T/C [33] of the same compound?
Its T/C is 134%.

And the Activity [34]?
The Activity was 2%.

What about the T/C [35] of the same compound?
Its T/C is 105%.

What about the T/C [36] of the same compound?
Its T/C is 155%.

And the inhibition [18]?
The inhibition was “Active”.
